According to ChEMBL document CHEMBL5352422, “Development of l-Dopa-containing diketopiperazines as blood-brain barrier shuttle” (Eur J Med Chem, 2022):

Assays:
[1] = Antioxidant activity against rat Cerebral cortex cell assessed as trolox equivalent of total antioxidant capacity at 100 nM incubated for 24 hrs (14.7 to 27.5 mmolequiv/L ); assay type: functional, Cerebral cortex neuron
[2] = Antioxidant activity against rat Cerebral cortex cell assessed as trolox equivalent of total antioxidant capacity at 250 nM incubated for 24 hrs (14.7 to 27.5 mmolequiv/L ); assay type: functional, Cerebral cortex neuron
[3] = Antioxidant activity against rat Cerebral cortex cell assessed as trolox equivalent of total antioxidant capacity at 500 nM incubated for 24 hrs (14.7 to 27.5 mmolequiv/L ); assay type: functional, Cerebral cortex neuron
[4] = Antioxidant activity against Primary human whole blood cell assessed as trolox equivalent of total antioxidant capacity at 10 nM incubated for 24 hrs (19.3 to 32.5 mmolequiv/L ); assay type: functional
[5] = Antioxidant activity against Primary human whole blood cell assessed as trolox equivalent of total antioxidant capacity at 250 nM incubated for 24 hrs (19.3 to 32.5 mmolequiv/L ); assay type: functional
[6] = Antioxidant activity against rat Cerebral cortex cell assessed as H2O2 equivalent of total oxidative stress at 50 nM incubated for 24 hrs (0.7 to 2.3 micromolequiv/L); assay type: functional, Cerebral cortex neuron
[7] = Antioxidant activity against rat Cerebral cortex cell assessed as H2O2 equivalent of total oxidative stress at 100 nM incubated for 24 hrs (0.7 to 2.3 micromolequiv/L); assay type: functional, Cerebral cortex neuron
[8] = Antioxidant activity against rat Cerebral cortex cell assessed as H2O2 equivalent of total oxidative stress at 250 nM incubated for 24 hrs (0.7 to 2.3 micromolequiv/L); assay type: functional, Cerebral cortex neuron
[9] = Antioxidant activity against Primary human whole blood cell assessed as H2O2 equivalent of total oxidative stress at 50 nM incubated for 24 hrs (0.6 to 1.9 micromolequiv/L); assay type: functional
[10] = Antioxidant activity against Primary human whole blood cell assessed as H2O2 equivalent of total oxidative stress at 100 nM incubated for 24 hrs (0.6 to 1.9 micromolequiv/L); assay type: functional
[11] = Antioxidant activity against Primary human whole blood cell assessed as H2O2 equivalent of total oxidative stress at 250 nM incubated for 24 hrs (0.6 to 1.9 micromolequiv/L); assay type: functional
[12] = Antioxidant activity against Primary human whole blood cell assessed as H2O2 equivalent of total oxidative stress at 500 nM incubated for 24 hrs (0.6 to 1.9 micromolequiv/L); assay type: functional
[13] = Induction of DNA damage in rat Cerebral cortex cell assessed as 8-OH-dG adducts formation at 100 nM incubated for 24 hrs by […] (reference value: 0.14 to 1.92 pg/ml); assay type: functional, Cerebral cortex neuron
[14] = Induction of DNA damage in Primary human whole blood cell assessed as 8-OH-dG adducts formation at 10 nM incubated for 24 hrs by […] (reference value: 0.12 to 2.21 pg/ml); assay type: functional
[15] = Induction of DNA damage in Primary human whole blood cell assessed as 8-OH-dG adducts formation at 100 nM incubated for 24 hrs by […] (reference value: 0.12 to 2.21 pg/ml); assay type: functional
[16] = Induction of DNA damage in rat Cerebral cortex cell assessed as total DNA damage score at 10 nM incubated for 24 hrs by Comet assay (reference value: 36.8 to 89.2); assay type: functional, Cerebral cortex neuron
[17] = Induction of DNA damage in Primary human whole blood cell assessed as total DNA damage score at 10 nM incubated for 24 hrs by Comet assay (reference value: 35.4 to 77.9); assay type: functional
[18] = Induction of DNA damage in Primary human whole blood cell assessed as total DNA damage score at 50 nM incubated for 24 hrs by Comet assay (reference value: 35.4 to 77.9); assay type: functional
[19] = Induction of DNA damage in Primary human whole blood cell assessed as total DNA damage score at 250 nM incubated for 24 hrs by Comet assay (reference value: 35.4 to 77.9); assay type: functional
[20] = Genotoxicity in human Lymphocyte assessed as sister chromatid exchange measured per cells at 250 nM incubated for 72 hrs giemsa staining based fluorescence method (reference value: 6.6 to 14.3); assay type: toxicity, cell-based; settings: 0.25 µM
[21] = Genotoxicity in human Lymphocyte assessed as micronuclei formation measured per 1000 cells at 250 nM incubated for 72 hrs giemsa staining based analysis (reference value: 4.5 to 17.9); assay type: toxicity, cell-based; settings: 0.25 µM
How it was run: (§1)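 Human whole-blood lymphocyte cultures with phytohemagglutinin, incubated with compound for 72 h at 37 °C. Cytochalasin B added at 44 h. Cells fixed in ice-cold methanol/acetic acid 1:1, cytospun, Giemsa-stained. At least 1000 binucleated lymphocytes per concentration scored for micronuclei by one observer.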

[22] = Genotoxicity in human Lymphocyte assessed as micronuclei formation measured per 1000 cells at 500 nM incubated for 72 hrs giemsa staining based analysis (reference value: 4.5 to 17.9); assay type: toxicity, cell-based; settings: 0.5 µM; how it was run: as §1
[23] = Stability of the compound in hydrochloric acid buffer assessed as chemical hydrolysis by measuring half life at pH 1.2; assay type: physicochemical
How it was run: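 Chemical hydrolysis at 37 °C in hydrochloric acid buffer pH 1.2 or phosphate buffer pH 7.4. Remaining compound followed by HPLC with UV detection. t1/2 and k_obs are means of three experiments ± SD.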

[24] = Stability of the compound in stimulated gastric fluid at 40 mg/ml pepsin by measuring half life measured upto 60 mins by HPLC analysis; assay type: ADME; settings: simulated gastric fluid with pepsin
How it was run: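 USP simulated gastric fluid containing pepsin, preheated, in a 37 °C shaking water bath. Samples at 0, 15, 30 and 60 min were deproteinized with ice-cold acetonitrile containing 0.5% formic acid, centrifuged at 4 °C, filtered and analyzed by HPLC. Means of three experiments.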

[25] = Stability in human plasma assessed as observed rate constant by HPLC method; assay type: ADME, cell-free
How it was run: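 Stock added to 37 °C human plasma diluted with 0.02 M phosphate buffer pH 7.4 to 80% plasma. Aliquots taken over time were quenched with 0.01 M HCl in methanol, centrifuged 5 min at 5000 g, and supernatant analyzed by HPLC-UV. t1/2 and k_obs are means of three experiments ± SD.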

[26] = Apparent permeability of the compound across apical side to basolateral side in human Caco-2 cells measured upto 180 mins by HPLC analysis; assay type: ADME, cell-based
[27] = Cytotoxicity against rat Cerebral cortex cell at 10 to 500 nM incubated for 24 hrs by MTT assay; assay type: toxicity, cell-based; settings: cerebral cortex neuron, 0.5 µM, dose 10-500 nM
How it was run: (§2)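 Primary cultures (rat fetal cortical neurons; human whole-blood cultures with phytohemagglutinin) exposed to aqueous compound at 10–500 nM for 24 h at 37 °C. Then incubated with 0.7 mg/mL MTT for 30 min at 37 °C, formazan extracted with isopropanol/formic acid 95:5, read at 560 nm. Control formazan = 100% viability. Mitomycin C 10^-7 M as positive control; n = 4.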

[28] = Cytotoxicity against Primary human whole blood cell at 10 to 500 nM incubated for 24 hrs by MTT assay; assay type: toxicity, cell-based; settings: 0.5 µM, dose 10-500 nM; how it was run: as §2
[29] = Cytotoxicity against Primary human whole blood cell at 10 to 500 nM incubated for 24 hrs by LDH assay; assay type: toxicity, cell-based; settings: 0.5 µM, dose 10-500 nM
How it was run: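 Rat fetal cortical neuron or human whole-blood cultures treated 24 h at 37 °C with aqueous compound at 10–500 nM. LDH released into 100 µL of medium measured by kit as the rate of NAD+ reduction (lactate to pyruvate), absorbance increase at 490 nm. Mitomycin C 10^-7 M as positive control; four independent experiments.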

Compound `C#CCSC[C@H]1NC(=O)[C@H](Cc2ccc(OC(C)=O)c(OC(C)=O)c2)NC1=O` has an Activity [1] of 15.2 mmolequiv/L, an Activity [2] of 15.4 mmolequiv/L and an Activity [3] of 14.8 mmolequiv/L. For the same compound, the Activity [4] was 19.4 mmolequiv/L, the Activity [5] was 19.8 mmolequiv/L and the Activity [6] was 0.6 umolequiv/L. It also gave an Activity [7] of 0.6 umolequiv/L, an Activity [8] of 0.6 umolequiv/L and an Activity [9] of 0.6 umolequiv/L. The Activity [10] was 0.6 umolequiv/L, the Activity [11] was 0.7 umolequiv/L and the Activity [12] was 0.7 umolequiv/L. The Activity [13] was 0.14 pg/mL, the Activity [14] was 0.12 pg/mL and the Activity [15] was 0.12 pg/mL. The Activity [16] was 36.9, the Activity [17] was 36 and the Activity [18] was 35.8. For the same compound, the Activity [19] was 35.9, the Activity [20] was 7.1 and the Activity [21] was 5.1. It also gave an Activity [22] of 5.1, a half-life [23] of 134 h and a half-life [24] of 57.1 h. For the same compound, the Kobs [25] was 0.332 h⁻¹, the Papp A→B at 3 h [26] was 17.4 ×10⁻⁶ cm/s and the Activity [27] was “Non-Toxic”. For the same compound, the Activity [28] was “Non-Toxic” and the Activity [29] was “Non-Toxic”.

`C=CCSC[C@H]1NC(=O)[C@H](Cc2ccc(OC(C)=O)c(OC(C)=O)c2)NC1=O` showed an Activity [1] of 14.4 mmolequiv/L, an Activity [2] of 14.7 mmolequiv/L and an Activity [3] of 14.9 mmolequiv/L. For the same compound, the Activity [4] was 19.2 mmolequiv/L, the Activity [5] was 18.8 mmolequiv/L and the Activity [6] was 0.7 umolequiv/L. For the same compound, the Activity [7] was 0.7 umolequiv/L, the Activity [8] was 0.7 umolequiv/L and the Activity [9] was 0.7 umolequiv/L. For the same compound, the Activity [10] was 0.7 umolequiv/L, the Activity [11] was 0.7 umolequiv/L and the Activity [12] was 0.7 umolequiv/L. The Activity [13] was 0.15 pg/mL, the Activity [14] was 0.12 pg/mL and the Activity [15] was 0.12 pg/mL. The Activity [16] was 36.3, the Activity [17] was 35 and the Activity [18] was 35.7. For the same compound, the Activity [19] was 35.7, the Activity [20] was 7.1 and the Activity [21] was 5.2. The Activity [22] was 5.2, the half-life [23] was 18.9 h and the half-life [24] was 22.4 h. The Kobs [25] was 7.22 h⁻¹, the Papp A→B at 3 h [26] was 7.5 ×10⁻⁶ cm/s and the Activity [27] was “Non-Toxic”. The Activity [28] was “Non-Toxic” and the Activity [29] was “Non-Toxic”.
